# In ChEMBL document CHEMBL1255422, “Novel FKS mutations associated with echinocandin resistance in Candida species” (Antimicrob Agents Chemother, 2010):
# Numbered stars: 1 amine (or outer) side, 2 acyl side, 3 side chain; on linkers, the order of the positions; unused ones are H or OH. Bridge positions count the residues as written; N and C are the ends. Square brackets hold non-standard residues; d marks the D form. Peptide text beside a SMILES is read from it. * marks the point of attachment. hTyr(3S-OH,4S-OH,3'-OSO3H) = N[C@H](C(=O)O)[C@H](O)[C@@H](O)c1ccc(O)c(OS(=O)(=O)O)c1; pTerphenylCO(4''-OnC5H11) = CCCCCOc1ccc(-c2ccc(-c3ccc(C(=O)*)cc3)cc2)cc1; Orn(4R-OH,5R-OH) = O=C([C@H](C[C@@H](O)[C@@H](O)N[*:3])N[*:1])[*:2]; hTyr(3S-OH,4S-OH) = N[C@H](C(=O)O)[C@H](O)[C@@H](O)c1ccc(O)cc1; Pro(3S-OH,4S-Me) = C[C@H]1CN[C@H](C(=O)O)[C@H]1O; X1 = CCCCCOc1ccc(-c2cc(-c3ccc(C(=O)*)cc3)no2)cc1; Gln(3R-OH) = NC(=O)C[C@@H](O)[C@H](N)C(=O)O; Hyp = O=C(O)[C@@H]1C[C@@H](O)CN1
# Legend:
# [1] = Inhibition of Candida albicans 177 FKS1 T1922C mutant
# In short: (§1)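 1,3-β-d-glucan synthase complexes were isolated from each strain and titrated against echinocandin to generate inhibition curves. IC50 was taken from the inhibition kinetics and given as the arithmetic mean of three repetitions.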
# [2] = Inhibition of Candida albicans ATCC 90028 wild type FKS; in short: as §1
# Nakaseomyces glabratus [3] = test: Antifungal activity against wild type Candida glabrata ATCC 90030; type: functional
# In short: (§2)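 MIC by broth dilution. The reported value is the geometric mean of three repetitions. Clinical isolates were tested alongside reference strains C. glabrata ATCC 90030, C. tropicalis ATCC 750, C. albicans ATCC 90028, 205 and 177.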
# [4] = Inhibition of Candida glabrata CG-C3 FKS
# Candida albicans [5] = test: Antifungal activity against wild type Candida albicans ATCC 90028; type: functional
# In short: (§3)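 Whole-cell MIC testing of clinical isolates alongside reference strains. Each MIC is the geometric mean of three repetitions.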
# Nakaseomyces glabratus [6] = test: Antifungal activity against Candida glabrata CG-C2 harboring FKS1 T1885C mutant gene; type: functional; in short: as §3
# Candida tropicalis [7] = test: Antifungal activity against wild type Candida tropicalis ATCC 750; type: functional; in short: as §3
# [8] = Inhibition of Candida glabrata CG-C2 FKS1 T1885C mutant; parameters: species or system Nakaseomyces glabratus; in short: as §1
# Nakaseomyces glabratus [9] = test: Antifungal activity against Candida glabrata CG-C3 harboring FKS2 T1987C mutant gene; type: functional; in short: as §3
# Candida albicans [10] = test: Antifungal activity against Candida albicans 205 harboring FKS1 T1933C mutant gene; type: functional; in short: as §3
# [11] = Inhibition of Candida tropicalis ATCC 750 wild type FKS; in short: as §1
# [12] = Inhibition of Candida tropicalis CT-C1 FKS1 T227C mutant; in short: as §1
# [13] = Inhibition of Candida glabrata CG-C2 FKS
# [14] = Inhibition of Candida glabrata CG-C3 FKS2 T1987C mutant; parameters: species or system Nakaseomyces glabratus; in short: as §1
# Candida tropicalis [15] = test: Antifungal activity against Candida tropicalis CT-C1 harboring FKS1 T227C mutant gene; type: functional; in short: as §3
# [16] = Inhibition of Candida albicans 205 FKS1 T1933C mutant; in short: as §1
# Candida albicans [17] = test: Antifungal activity against Candida albicans 177 harboring FKS1 T1922C mutant gene; type: functional; in short: as §3
# [18] = Inhibition of Candida glabrata ATCC 90030 wild type FKS; parameters: species or system Nakaseomyces glabratus; in short: as §1
# [19] = Inhibition of Candida tropicalis CT-C1 FKS
# Nakaseomyces glabratus [20] = test: Antifungal activity against Candida glabrata clinical isolate assessed as percent isolates by broth dilution assay
# Candida tropicalis [21] = test: Antifungal activity against Candida tropicalis clinical isolate by broth dilution assay; type: functional; in short: as §2
# Candida tropicalis [22] = test: Antifungal activity against Candida tropicalis clinical isolate assessed as percent isolates by broth dilution assay
# Nakaseomyces glabratus [23] = test: Antifungal activity against Candida glabrata clinical isolate by broth dilution assay; type: functional; in short: as §2
SMILES,IC50 [1],IC50 [2],MIC (Nakaseomyces glabratus [3]),MIC (Candida albicans [5]),MIC (Nakaseomyces glabratus [6]),MIC (Candida tropicalis [7]),IC50 [8],MIC (Nakaseomyces glabratus [9]),MIC (Candida albicans [10]),IC50 [11],IC50 [12],IC50 [14],MIC (Candida tropicalis [15]),IC50 [16],MIC (Candida albicans [17]),IC50 [18],further results
"CCCCCOc1ccc(-c2ccc(-c3ccc(C(=O)N[C@H]4C[C@@H](O)[C@@H](O)NC(=O)[C@@H]5[C@@H](O)[C@@H](C)CN5C(=O)[C@H]([C@@H](C)O)NC(=O)[C@H]([C@H](O)[C@@H](O)c5ccc(O)cc5)NC(=O)[C@@H]5C[C@@H](O)CN5C(=O)[C@H]([C@@H](C)O)NC4=O)cc3)cc2)cc1 [ANIDULAFUNGIN] ({pTerphenylCO(4''-OnC5H11)}-[Orn(4R-OH,5R-OH)]T[Hyp][hTyr(3S-OH,4S-OH)]T[Pro(3S-OH,4S-Me)]; lactam 1-C)",1.091 µg/mL,0.0005 µg/mL,< 0.03 µg/mL,0.03 µg/mL,4 µg/mL,0.06 µg/mL,12.778 µg/mL,8 µg/mL,1.33 µg/mL,0.00233 µg/mL,0.06128 µg/mL,16.882 µg/mL,1 µg/mL,0.2454 µg/mL,0.83 µg/mL,–,IC50 [4]: 13.29 µg/mL; IC50 [13]: 14.26 µg/mL
"CCCCCOc1ccc(-c2cc(-c3ccc(C(=O)N[C@H]4C[C@@H](O)[C@@H](O)NC(=O)[C@@H]5[C@@H](O)[C@@H](C)CN5C(=O)[C@H]([C@H](O)CC(N)=O)NC(=O)[C@H]([C@H](O)[C@@H](O)c5ccc(O)c(OS(=O)(=O)O)c5)NC(=O)[C@@H]5C[C@@H](O)CN5C(=O)[C@H]([C@@H](C)O)NC4=O)cc3)no2)cc1 [MICAFUNGIN] (X1-[Orn(4R-OH,5R-OH)]T[Hyp][hTyr(3S-OH,4S-OH,3'-OSO3H)][Gln(3R-OH)][Pro(3S-OH,4S-Me)]; lactam 1-C)",1.435 µg/mL,0.0188 µg/mL,0.03 µg/mL,0.03 µg/mL,2 µg/mL,0.06 µg/mL,15.144 µg/mL,> 16 µg/mL,4 µg/mL,0.007545 µg/mL,0.4059 µg/mL,11.422 µg/mL,1 µg/mL,1.088 µg/mL,1 µg/mL,0.00071 µg/mL,IC50 [19]: 0.4014 µg/mL
CC[C@H](C)C[C@H](C)CCCCCCCCC(=O)N[C@H]1C[C@@H](O)[C@@H](NCCN)NC(=O)[C@@H]2[C@@H](O)CCN2C(=O)[C@H]([C@H](O)CCN)NC(=O)[C@H]([C@H](O)[C@@H](O)c2ccc(O)cc2)NC(=O)[C@@H]2C[C@@H](O)CN2C(=O)[C@H]([C@@H](C)O)NC1=O [CASPOFUNGIN],1.091 µg/mL,0.0005 µg/mL,0.03 µg/mL,0.12 µg/mL,8 µg/mL,0.25 µg/mL,12.778 µg/mL,> 16 µg/mL,8 µg/mL,0.00233 µg/mL,0.06128 µg/mL,16.882 µg/mL,4 µg/mL,0.2454 µg/mL,4 µg/mL,0.00192 µg/mL,Activity (Nakaseomyces glabratus [20]): 2.2%; MIC (Candida tropicalis [21]): ≥ 2 µg/mL; Activity (Candida tropicalis [22]): 5.8%; MIC (Nakaseomyces glabratus [23]): ≥ 2 µg/mL
